Screening results from PubChem.
A selection: hits, their analogues and other compounds. The true share with any hit is near 1.2%.
Ec RNAP inh – E. coli RNAP inhibitors, biochemical. E. coli RNA polymerase, fluorescence transcription assay. DNA-directed RNA polymerase subunit beta (Escherichia coli (strain K12)), P0A8V2. inhibition, %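 (tested at 10 µM)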. 62,000 compounds, 0.2% hits. AID 559, 2006; in the data active = inhibition above about 20%;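 also: 0% = enzyme without compound and 100% = no enzyme blank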
AP ELISA ortho – alternative complement pathway inhibitors, primary screen, biochemical, ELISA, human serum, orthogonally pooled compounds. LPS-coated ELISA, C3 deposition; tested in compound mixtures. inhibition, % at 5 µM. 62,000 compounds, 0.08% hits;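 active = inhibition above 30% in each of the two pooled mixtures holding the compound, so the lower value exceeds 30%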;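 also: 0% = serum in Mg-EGTA without compound and 100% = EDTA serum blank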
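Medium: diluted human serum in Mg2+-EGTA GVB++. Assay system: human serum complement alternative pathway, C3 deposition onto LPS. Also added: Plate-bound LPS. Technique: Anti-C3 ELISA, OD 450 nm. Measure: percent inhibition. Incubation: 1 h at 37 °C. Dosing: 5 µM each compound, pools of ten, 50 µM per pool.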
Her2 expr inh – inhibitors of Her2 protein expression, primary screen, SKBR-3 cells, AlphaScreen, 66K library. SKBR-3 HER2 protein level, 18-24 h; stronger effect = lower value. HER2 level % of control, % at 10 µM. 65,000 compounds, 0.69% hits. AID 645, 2007;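 active = HER2 level under 5% of the carrier-only control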;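 also: 100% = DMSO carrier and 0% = 500 nM PU-H71 HSP90 inhibitor; lower value means stronger loss of Her2 protein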
TNAP act mid DEA – human TNAP enzyme activators, primary screen, biochemical, luminescent, intermediate phosphate acceptor level; 64,000 tested, under 10 active; AID 813, 2007; activation factor at 20 µM; purified TNAP, CDP-star luminescence, 100 mM DEA, 30 min; stronger effect = higher value; scale: 0 levamisole-inhibited, 1 vehicle-only enzyme; Alkaline phosphatase, tissue-nonspecific isozyme (Homo sapiens), P05186;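 active = activation factor of at least 2 at 20 µM, relative to controls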
Target sequence (P05186 whole entry, looked up): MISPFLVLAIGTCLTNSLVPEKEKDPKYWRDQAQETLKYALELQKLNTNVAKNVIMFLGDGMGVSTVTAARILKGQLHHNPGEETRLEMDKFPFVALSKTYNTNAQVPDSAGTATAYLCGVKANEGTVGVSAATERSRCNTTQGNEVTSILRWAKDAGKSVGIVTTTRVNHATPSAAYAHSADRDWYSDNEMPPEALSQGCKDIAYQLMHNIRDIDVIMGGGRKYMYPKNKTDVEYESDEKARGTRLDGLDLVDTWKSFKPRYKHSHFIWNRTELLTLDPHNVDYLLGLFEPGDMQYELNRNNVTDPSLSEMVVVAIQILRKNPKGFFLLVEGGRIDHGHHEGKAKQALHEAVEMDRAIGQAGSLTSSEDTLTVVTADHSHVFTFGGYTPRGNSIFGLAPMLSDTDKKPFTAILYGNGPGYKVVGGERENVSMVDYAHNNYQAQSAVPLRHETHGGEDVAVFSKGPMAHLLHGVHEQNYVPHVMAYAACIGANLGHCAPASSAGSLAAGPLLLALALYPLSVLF
SKBR3 24h inh – SK-BR-3 proliferation inhibitors, primary screen, cell-based, human, 24 h | SK-BR-3 viability, CellTiter-Glo ATP luminescence; stronger effect = lower value | viability, % at 10 µM | 41,000 compounds, 0.47% hits;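 active = viability at or below the median of all test compounds minus 3 SD, in both replicates if run twice, cut at about 45% in these data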;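 also: 100% = median untreated cell wells and 0% = median positive control drug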
MMP13 inh – human MMP13 inhibitors, primary screen, biochemical, FRET peptide cleavage; MMP-13 fTHP FRET cleavage, Mca fluorescence; AID 570, 2006; 65,000 compounds, 0.07% hits; inhibition, % at 4 µM;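 active = inhibition above the mean of compound-free control plate wells plus 3 SD, cut at about 14% in these data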;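 also: 0% = DMSO wells and 100% = wells with reference MMP-13 inhibitor after basal subtraction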
* = called active by the depositor; · = no result shown.

SMILES	Ec RNAP inh	AP ELISA ortho	Her2 expr inh	TNAP act mid DEA	SKBR3 24h inh	MMP13 inh
CCOCCCNC(=O)C(c1ccc(OC)cc1)N(Cc1ccc2c(c1)OCO2)C(=O)CNC(C)=O (centres undefined)	8	4	-22*	0.9	62	0
CCOC(=O)N1CCN(c2nnnn2-c2ccccc2)CC1	-12	-3	-26*	1	101	0
Cc1sc2ncnc(Sc3nnnn3-c3ccccc3)c2c1C	1	9	-14*	0.9	·	-40
CC(C)(C)C(=O)/C=C(\N)c1ccncc1	9	40*	56	1	·	-3
CCOC(=O)c1cccc(NC(=O)Cn2cnc3c2c(=O)n(C)c(=O)n3C)c1	7	-5	120	0.8	·	10
O=C(Oc1ccc(Cl)c2cccnc12)N1CCOCC1	0	18	1.0*	0.9	63	-23
CCOCCCNC(=O)C(NC(=O)c1ccc2c(c1)OCO2)c1ccc(OC)cc1 (centres undefined)	5	12	186	1	94	6
CCOC(=O)N1CCC(NC(=O)c2cccc3c2C(=O)N(c2ccc(OC)cc2)C3)CC1	5	18	83	0.9	·	-1
COC(=O)c1ccc(COC(=O)c2ccc(-n3cnnn3)cc2)o1	-3	9	100	0.9	·	5
CC(=O)Nc1ccc(C(=O)OCCC(C)C)cc1	68*	9	·	0.8	·	2
Cc1cc2oc(=O)cc(CN3CCC(C)CC3)c2c(C)c1Cl	4	1	107	0.9	90	-2
CCN(CC)C(=O)CSc1ncnc2c1nnn2-c1ccc(OC)cc1	-2	12	81	0.9	·	3
O=C(NCc1ccccn1)C(C(=O)c1ccc(F)cc1)n1ccccc1=O (centres undefined)	3	11	99	0.9	89	-8
CCCCN(C)S(=O)(=O)c1ccc(C(=O)Nc2nnc(CSC)o2)cc1	6	-8	86	0.9	43*	-1
Cc1sc2ncnc(SCC(=O)c3cccs3)c2c1C	-7	13	58	1	85	4
CCOC(=O)c1oc2ccc(S(=O)(=O)Nc3ccc4c(c3)n(C)c(=O)n4C)cc2c1C	2	10	79	1	96	4
CCN1C(=O)CC(C(=O)Nc2ccc(F)cc2)SC1=Nc1ccc2c(c1)OCO2 (centres undefined)	10	7	-27*	0.8	·	-3
O=C(Cc1cccs1)NCC1CCCO1 (centres undefined)	6	7	89	0.9	35*	3
CCc1ccc(-c2nc(CN3CCCC(C(=O)NCCc4ccc(OC)c(OC)c4)C3)c(C)o2)cc1 (centres undefined)	8	10	-23*	0.9	·	4
Cc1c(N=Cc2ccc(-c3ccc(Cl)cc3)o2)c(=O)n(-c2ccccc2)n1C	8	10	89	0.9	97	0
O=C(NCc1nc2ccccc2[nH]1)c1ccco1	25*	-4	88	0.9	89	3
COC(=O)c1cccc(Oc2nc3c(c(=O)n(C)c(=O)n3C)n2C(C)C)c1	4	7	88	0.8	103	·
COC(=O)c1[nH]c2ccc(C)cc2c1NS(=O)(=O)c1ccc(F)cc1	-3	6	103	0.9	38*	-4
Cn1ncc2c(Nc3ccc4ccccc4c3)ncnc21	21*	2	99	0.9	92	5
CCN1CCN(c2ncc(C(=O)Nc3cc(Cl)ccc3OC)c3ccccc23)CC1	0	10	63	0.9	33*	0
SMILES	Ec RNAP inh	AP ELISA ortho	Her2 expr inh	TNAP act mid DEA	SKBR3 24h inh	MMP13 inh
C=C(C)COc1ccc(-c2[nH]ncc2Oc2ccccc2OCC)c(O)c1	5	1	-17*	1	89	-5
O=C(Oc1ccc(Cl)c2cccnc12)N1CCCCC1	4	14	88	0.9	82	-25
Cc1ccc(CS(=O)(=O)CCC(=O)N2CCOCC2)cc1	8	14	78	1	83	-11
COc1ccccc1NS(=O)(=O)c1ccc(NC(C)=O)cc1	10	16	83	0.9	106	-1
Cn1c(Cl)cnc1C1CC(=O)c2cc(Cl)ccc2O1 (centres undefined)	3	7	-15*	0.8	69	-5
O=C(Cc1ccc(F)cc1)Nc1c2c(nn1-c1cccc(Cl)c1)CS(=O)C2 (centres undefined)	10	-1	115	0.9	36*	2
CCOC(=O)c1c(C)oc2c1c(C(c1cccnc1)N1CCN(C)CC1)c(O)c1ccccc12 (centres undefined)	1	7	-16*	0.9	·	0
Cc1ccccc1OCCCC(=O)Nc1nccs1	-3	16	-20*	0.9	·	5
Cc1ccc2c(c1)CCCN2C(=O)c1ccoc1C	4	13	-29*	0.9	87	0
Cc1ccccc1-n1c(SCC(=O)c2cc(C)n(C)c2C)nnc1-c1ccncc1	3	6	94	0.9	·	3
Cc1ccc(S(=O)(=O)N(CC(=O)NCc2ccco2)Cc2ccccc2F)cc1	6	6	96	0.9	·	-6
O=S(=O)(Nc1ccc2c(c1)CCC2)c1cccs1	2	-2	-26*	0.9	·	1
COC(=O)c1ccc(NC(=O)CSc2nnc(COc3ccccc3)n2C)cc1	-1	18	93	0.9	85	0
CCOc1ccccc1N(CC(=O)N1CCCCCC1)S(C)(=O)=O	5	8	102	1	86	7
Cc1ccc2oc3c(c(=O)c2c1)C(c1cccc(Br)c1)N(Cc1ccco1)C3=O (centres undefined)	4	-9	64	0.9	91	3
CCOC(=O)c1cc(-c2ccc(F)cc2)n(CC(=O)Nc2nccs2)c1C	10	11	79	0.9	·	-6
Cc1ccc(C(=O)NCCn2cc(SCC(=O)Nc3cc(C)on3)c3ccccc32)cc1	3	32*	72	0.9	·	0
O=C(CSc1nnc(SCC(=O)c2ccco2)s1)c1ccco1	10	13	53	·	·	3
COC(=O)Nc1ccc(S(=O)(=O)N(CCO)CC(F)(F)C(F)F)cc1	1	13	-19*	1	63	-1
CCC(=O)N1CCN(c2ccccc2NC(=O)COc2ccccc2Cl)CC1	·	-15	76	1	80	-1
CC1(C)NC(=O)N(CC(O)CN2C(=O)NC(C)(C)C2=O)C1=O	4	7	107	0.9	43*	-1
CCOc1cc(C(=O)CSc2nnc(CNc3ccc(Cl)cc3)o2)ccc1NC(=O)CC	9	9	-22*	1	63	0
Cc1cccc(N(CC(=O)N2CCCC2)S(=O)(=O)c2ccccc2)c1	-4	14	108	0.9	·	2
O=C(Nc1ccccc1)c1cc(N2CCOCC2)nc2ccccc12	7	·	108	0.9	88	-20
